Results as given in publication PMC6120731 (ACS Omega, 2018).

What was measured:
[1] = target: T1, human recombinant GIVA cPLA2 (Homo sapiens, UniProt P47712); type: biochemical
T1 sequence (P47712 1-749): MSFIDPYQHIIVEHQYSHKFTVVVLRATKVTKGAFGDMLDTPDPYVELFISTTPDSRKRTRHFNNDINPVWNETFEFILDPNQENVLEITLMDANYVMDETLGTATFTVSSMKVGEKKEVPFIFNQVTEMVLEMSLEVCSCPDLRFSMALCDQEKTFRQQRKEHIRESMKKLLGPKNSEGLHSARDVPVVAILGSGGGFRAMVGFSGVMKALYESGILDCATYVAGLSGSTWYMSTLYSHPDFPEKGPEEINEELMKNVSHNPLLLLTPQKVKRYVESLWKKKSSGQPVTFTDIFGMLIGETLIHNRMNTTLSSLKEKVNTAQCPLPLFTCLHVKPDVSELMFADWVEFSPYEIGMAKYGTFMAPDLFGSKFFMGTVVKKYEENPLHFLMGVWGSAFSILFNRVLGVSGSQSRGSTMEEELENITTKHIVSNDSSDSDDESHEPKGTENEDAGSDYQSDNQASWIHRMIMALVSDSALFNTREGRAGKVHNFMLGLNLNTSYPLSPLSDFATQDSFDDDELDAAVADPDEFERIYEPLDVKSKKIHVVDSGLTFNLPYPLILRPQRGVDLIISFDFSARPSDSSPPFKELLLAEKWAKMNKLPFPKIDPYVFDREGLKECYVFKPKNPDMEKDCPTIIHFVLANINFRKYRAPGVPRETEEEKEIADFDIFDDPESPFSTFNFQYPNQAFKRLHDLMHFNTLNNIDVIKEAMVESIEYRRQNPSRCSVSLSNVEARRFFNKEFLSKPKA

plasma stability study = type: in vitro ADME; details: 37 °C, 1 mg/mL
Method in brief: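 Test compound added to preheated human plasma (37 °C) at a final 1 mg/mL. Aliquots taken at 0, 15, 30 and 60 min, quenched with acetonitrile, vortexed and centrifuged 5 min. Supernatants analysed by LC-HRMS/MS (negative ESI, C18 column, acetonitrile/isopropanol–water gradient with 0.01% formic acid). Each sample run in triplicate. Percent remaining relative to initial concentration plotted against time.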

| Compound | inhibition of GIVA cPLA2 (in words) [1] | parent compound in human plasma after 30 min (plasma stability study) | also measured |
| --- | --- | --- | --- |
| 5-((6-(4-Butoxyphenyl)-2-fluorohexanoyl)oxy)pentanoic Acid [Compound 27a] | abolished the inhibitory potency | – | percent parent compound remaining after 1 h (plasma stability study; human plasma, 1 h): ~100% |
| 5-((6-(4-Butoxyphenyl)hexanoyl)oxy)pentanoic Acid [Compound 27b] | no inhibition | – | – |
| CCCCOc1ccc(CCCCC(=O)C(=O)OCCCCC(=O)O)cc1 [Compound 25a, 5-((6-(4-Butoxyphenyl)-2-oxohexanoyl)oxy)pentanoic Acid] | – | not detectable | times less potent than 25b against GIVA cPLA2 [1]: 3 times |
| CCCCCCOc1ccc(CCCCC(=O)C(=O)OCCCCC(=O)O)cc1 [Compound 25b, 5-((6-(4-(Hexyloxy)phenyl)-2-oxohexanoyl)oxy)pentanoic Acid] | – | not detectable | selectivity for GIVA cPLA2 over GVIA iPLA2 [1]: at least 500 fold; times more potent than 6 against GIVA cPLA2 [1]: 4 times |
| CCCCOc1ccc(CCCCC(=O)C(=O)O)cc1 [Compound 29, 6-(4-Butoxyphenyl)-2-oxohexanoic Acid] | very weak inhibition | – | – |
